Our source for the cytotoxicity values is ChEMBL document CHEMBL4513216, “Probing the Open Global Health Chemical Diversity Library for Multistage-Active Starting Points for Next-Generation Antimalarials” (ACS Infect Dis, 2020).

The data set is described as follows: Toxicity liver stage against HepG2, at 10uM. The data set is classed as cell-based. More on the design: test concentration 10 uM, cell line HepG2-A16-CD81EGFP. The settings on record: human, HepG2-A16-CD81EGFP cells; read-out: INHIBITION
In short, it runs like this: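 Uninfected HepG2-A16-CD81EGFP cells, 3 × 10^3 per well, 1536-well, plated on prespotted compound at 10 μM final, parasite-free screening media added to match infected plates; puromycin 10 μM positive, DMSO 0.5% negative; run in parallel with 48 h PbLuc assay at 37 °C, 5% CO2; viability by CellTiter-Glo luminescence, normalized to controls.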
For `CCOCCCNC(=O)C(NC(=O)Cc1cccs1)c1ccc(C)cc1` (centres undefined), the cytotoxicity at 10 µM came to 13.2%. To `CN(Cc1cc(C[C@@H]2C[C@H](N)C2(C)C)no1)c1ccccc1` belongs -1.8%; to `O=C(CCc1ccccc1)NCC1CCN(Cc2ccccc2)CC1`, -6.29%; to `Cc1nnc([C@H]2C[C@H]3OCC[C@H]3N(S(=O)(=O)N(C)C)C2)o1`, -8.44%. Next, `COc1ccc(N2CCOCC3(CCCN(c4cnccn4)C3)C2)cc1` (centres undefined): 4.29%. To `CCc1ccc(C(O)CN2CCN(c3cccc(OC)c3)CC2)cc1` (centres undefined) belongs 11.2%; to `c1ccc(-c2nnc3sc(CCN4CCCC4)nn23)cc1`, 6.04%; to `Oc1nnc(-c2cccs2)c2sc(N3CCCCC3)nc12`, 7.52%. As for `Cc1csc2c(C3CCN(CCOc4ccccc4F)CC3)nc(C)n12`, the cytotoxicity at 10 µM turned out to be 5.89%.

With `CN(CCCOc1ccccc1)C(=O)c1csc(-c2nnc[nH]2)n1`, the cytotoxicity at 10 µM was 10.4%. Next, `N#CCCn1cnc2c(F)cc(Br)cc2c1=O`: 0.997%; `CCN(CC)S(=O)(=O)c1ccc(CNC(=O)N2CCCCCC2)cc1`: -2.9%. To `Clc1cccc(C(CNCc2ccccn2)N2CCOCC2)c1` (centres undefined) belongs -12%; to `N#Cc1ccc(S(=O)(=O)NC(=O)c2csc(-c3ccco3)n2)cc1`, -8.17%; to `COc1ncccc1CNc1snc(Cl)c1C#N`, 10.2%. Next, `CCN(CC1CN(Cc2ccn(C(C)C)n2)CCO1)c1cccnn1` (centres undefined): 5.06%; `Cc1cc2cc(CNC3CCN(CC(=O)N(C)C)CC3)oc2cc1C`: -5.95%; `CCc1ncc(C(=O)N2CCn3c(CC)nnc3C2)s1`: 1.03%. As for `OCC(O)CSCc1ccc(Cl)cc1Cl` (centres undefined), the cytotoxicity at 10 µM was -148%. Next, `Cc1nnc(CN2CCCC2c2ccsc2)o1` (centres undefined): 3.22%. `CC(C)N(Cc1ccc(C#N)cc1)C(=O)Nc1ccccn1`: the cytotoxicity at 10 µM is -0.518%.

For `OC1CCN(Cc2ccc(CNc3ccc(Cl)cn3)cc2)CC1`, the cytotoxicity at 10 µM was 0.313%. For `O=C(CN1CCOCC1CC(=O)c1ccco1)NCc1ccccn1` (centres undefined), the cytotoxicity at 10 µM was -4.92%. To `Cn1nc(C(C)(C)C)cc1NC(=O)Cn1ccccc1=O` belongs -10.5%; to `CCCS(=O)(=O)N1C[C@@H](c2ccccc2)[C@@]2(CCNC2=O)C1`, -109%; to `O=C(c1ccncc1)N1CCC2(CC1)CCN(C(=O)c1cccnc1)C2`, -93%. Next, `Cc1cnc(N2CCc3c(c(COc4cncnc4)nn3C)C2)nc1`: -98.8%; `CN(CC(=O)N1CCOC(CCc2ccccc2)C1)Cc1ccccn1` (centres undefined): -1.83%. Next, `Cc1cc(C(=O)N2CCCC3(CNC(=O)O3)C2)c2c(C)nn(C)c2n1` (centres undefined): 10.8%. With `CCNc1cc2c(nn1)CCN(C(=O)c1ccnc(-n3ccnc3)c1)C2`, the cytotoxicity at 10 µM is -3.01%.

`COC(C(=O)N1CCCN(Cc2cscn2)CC1)c1ccccc1` (centres undefined): the cytotoxicity at 10 µM was -8.34%. Next, `CC(C)n1nc(Cn2cccc2)c2c1CN(Cc1ccoc1)C2`: 1.49%; `O=C(O)[C@]12CCCN(CC3CCOC3)C[C@H]1CN(c1ncccn1)C2` (some centres undefined): -104%.

As for `CN(C)CCN1C[C@@H]2CN(S(=O)(=O)c3ccccc3)C[C@@H]2C1=O`, the cytotoxicity at 10 µM is -112%.

For the compound `COCC1CN(CCOc2ccc(Cl)cc2)Cc2c1cnn2C` (centres undefined), the cytotoxicity at 10 µM is -102%.

Consider `CN1CCCN(C(=O)c2ccnn2-c2ccc3ccccn23)CC1`, for which the cytotoxicity at 10 µM is -107%. For the compound `CN(C)CCN1CCO[C@H]2CCN(C(=O)c3cccs3)CC[C@@H]21`, the cytotoxicity at 10 µM is -8.32%.

Regarding `CC(C)CO[C@H]1CN(S(=O)(=O)c2cn(C)cn2)[C@@H]2CCCO[C@H]12`, the cytotoxicity at 10 µM was -148%.

Regarding `Cc1cnc(N2CCC3(CC2)CN(c2ccsc2)C(=O)CO3)nc1`, the cytotoxicity at 10 µM came to 7.34%.
